Laboratory results reported in ChEMBL document CHEMBL5154713, “Illuminating a Dark Kinase: Structure-Guided Design, Synthesis, and Evaluation of a Potent Nek1 Inhibitor and Its Effects on the Embryonic Zebrafish Pronephros” (J Med Chem, 2022).

Legend:
[1] = target: Epidermal growth factor receptor (Homo sapiens) (UniProt P00533); experiment: Inhibition of human recombinant EGFR (696 to end residues) assessed as residual activity at 1 uM using poly(Glu, Tyr) 4:1 as substrate incubated for 40 mins in presence of [gamma 33P]-ATP by radiometric scintillation counting assay relative to control
Chain of Epidermal growth factor receptor (Homo sapiens) (P00533 whole entry): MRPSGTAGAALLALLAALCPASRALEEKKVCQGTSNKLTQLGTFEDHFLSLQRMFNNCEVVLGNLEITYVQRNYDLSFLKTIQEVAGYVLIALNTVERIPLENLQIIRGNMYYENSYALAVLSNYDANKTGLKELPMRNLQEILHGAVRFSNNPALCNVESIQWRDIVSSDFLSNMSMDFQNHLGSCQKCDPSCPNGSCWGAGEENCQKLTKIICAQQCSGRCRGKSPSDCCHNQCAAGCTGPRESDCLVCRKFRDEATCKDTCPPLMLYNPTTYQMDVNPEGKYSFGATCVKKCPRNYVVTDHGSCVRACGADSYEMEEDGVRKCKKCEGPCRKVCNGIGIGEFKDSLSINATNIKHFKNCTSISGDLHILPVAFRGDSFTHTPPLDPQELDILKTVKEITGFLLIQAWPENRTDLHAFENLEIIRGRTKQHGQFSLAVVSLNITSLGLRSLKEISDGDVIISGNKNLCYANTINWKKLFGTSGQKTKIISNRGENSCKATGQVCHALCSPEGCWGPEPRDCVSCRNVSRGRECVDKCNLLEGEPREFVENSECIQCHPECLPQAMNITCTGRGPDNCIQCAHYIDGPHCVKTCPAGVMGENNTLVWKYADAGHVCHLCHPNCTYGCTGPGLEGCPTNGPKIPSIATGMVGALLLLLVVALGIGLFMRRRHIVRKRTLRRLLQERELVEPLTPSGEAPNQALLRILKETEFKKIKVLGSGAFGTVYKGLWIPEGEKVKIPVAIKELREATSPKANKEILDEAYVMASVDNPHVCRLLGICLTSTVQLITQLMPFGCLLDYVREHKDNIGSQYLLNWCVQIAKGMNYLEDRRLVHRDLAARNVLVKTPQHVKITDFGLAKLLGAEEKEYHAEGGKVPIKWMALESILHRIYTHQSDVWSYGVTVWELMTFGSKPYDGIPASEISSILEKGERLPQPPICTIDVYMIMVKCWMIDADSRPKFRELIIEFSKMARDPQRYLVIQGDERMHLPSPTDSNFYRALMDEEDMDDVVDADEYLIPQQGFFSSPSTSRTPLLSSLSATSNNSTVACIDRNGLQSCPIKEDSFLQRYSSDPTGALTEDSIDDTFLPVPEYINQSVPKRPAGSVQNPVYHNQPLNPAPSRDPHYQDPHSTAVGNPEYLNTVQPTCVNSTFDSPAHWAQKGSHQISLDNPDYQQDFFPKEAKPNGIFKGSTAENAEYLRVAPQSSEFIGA
Summary of the method: (§1)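 Commercial radiometric panel of 50 kinases. Each recombinant human kinase was tested at a single compound concentration of 1 μM. ATP was set within 15 μM of the apparent Km for ATP for each kinase. Residual activity is relative to control and is the mean of two independent experiments.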

[2] = target: Protein kinase C eta type (Homo sapiens) (UniProt P24723); experiment: Inhibition of recombinant human full length PKCeta (2 to end residues) assessed as residual activity at 1 uM using ERMRPRKRQGSVRRRV as substrate incubated for 40 mins in presence of [gamma-33P]-ATP by scintillation counting method relative to control; summary of the method: as §1
Chain of Protein kinase C eta type (Homo sapiens) (P24723 whole entry): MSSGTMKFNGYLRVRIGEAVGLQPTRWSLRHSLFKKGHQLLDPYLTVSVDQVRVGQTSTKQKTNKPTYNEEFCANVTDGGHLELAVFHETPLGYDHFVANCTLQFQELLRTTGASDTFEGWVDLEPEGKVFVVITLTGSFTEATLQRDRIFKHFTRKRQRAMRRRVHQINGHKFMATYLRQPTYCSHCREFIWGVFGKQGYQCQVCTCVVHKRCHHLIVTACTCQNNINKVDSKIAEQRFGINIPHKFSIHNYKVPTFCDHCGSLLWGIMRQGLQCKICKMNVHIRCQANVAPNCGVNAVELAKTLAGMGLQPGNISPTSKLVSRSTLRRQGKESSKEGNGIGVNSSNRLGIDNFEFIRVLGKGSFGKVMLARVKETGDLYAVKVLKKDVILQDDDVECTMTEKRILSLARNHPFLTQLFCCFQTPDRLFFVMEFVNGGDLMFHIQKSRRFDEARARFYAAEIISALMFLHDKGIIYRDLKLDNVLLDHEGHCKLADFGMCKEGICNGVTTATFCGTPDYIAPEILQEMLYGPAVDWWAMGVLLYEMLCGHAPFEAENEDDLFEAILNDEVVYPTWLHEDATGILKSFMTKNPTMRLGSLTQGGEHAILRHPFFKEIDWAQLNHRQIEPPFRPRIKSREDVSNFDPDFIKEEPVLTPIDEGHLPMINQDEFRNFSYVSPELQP

[3] = target: Mitogen-activated protein kinase 14 (Homo sapiens) (UniProt Q16539); experiment: Inhibition of recombinant human full length SAPK2a assessed as residual activity at 1 uM using myelin basic protein as substrate measured after 40 mins in presence of [gamma33P]ATP by scintillation counting method relative to control; summary of the method: as §1
Chain of Mitogen-activated protein kinase 14 (Homo sapiens) (Q16539 whole entry): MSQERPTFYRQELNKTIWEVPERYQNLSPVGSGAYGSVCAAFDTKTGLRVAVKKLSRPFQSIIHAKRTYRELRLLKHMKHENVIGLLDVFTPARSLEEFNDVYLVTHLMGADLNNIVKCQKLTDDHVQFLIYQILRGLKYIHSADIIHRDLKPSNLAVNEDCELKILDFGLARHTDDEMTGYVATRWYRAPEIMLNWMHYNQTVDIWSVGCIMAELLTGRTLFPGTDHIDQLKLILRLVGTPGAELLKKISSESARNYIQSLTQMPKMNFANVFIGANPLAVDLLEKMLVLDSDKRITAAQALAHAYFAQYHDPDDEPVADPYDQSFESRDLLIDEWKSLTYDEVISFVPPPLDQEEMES

[4] = target: Inhibitor of nuclear factor kappa-B kinase subunit alpha (Homo sapiens) (UniProt O15111); experiment: Inhibition of human full length recombinant IKKalpha assessed as residual activity at 1 uM using peptide as substrate incubated for 40 mins in presence of [gamma 33P]-ATP by radiometric scintillation counting assay relative to control; summary of the method: as §1
Chain of Inhibitor of nuclear factor kappa-B kinase subunit alpha (Homo sapiens) (O15111 whole entry): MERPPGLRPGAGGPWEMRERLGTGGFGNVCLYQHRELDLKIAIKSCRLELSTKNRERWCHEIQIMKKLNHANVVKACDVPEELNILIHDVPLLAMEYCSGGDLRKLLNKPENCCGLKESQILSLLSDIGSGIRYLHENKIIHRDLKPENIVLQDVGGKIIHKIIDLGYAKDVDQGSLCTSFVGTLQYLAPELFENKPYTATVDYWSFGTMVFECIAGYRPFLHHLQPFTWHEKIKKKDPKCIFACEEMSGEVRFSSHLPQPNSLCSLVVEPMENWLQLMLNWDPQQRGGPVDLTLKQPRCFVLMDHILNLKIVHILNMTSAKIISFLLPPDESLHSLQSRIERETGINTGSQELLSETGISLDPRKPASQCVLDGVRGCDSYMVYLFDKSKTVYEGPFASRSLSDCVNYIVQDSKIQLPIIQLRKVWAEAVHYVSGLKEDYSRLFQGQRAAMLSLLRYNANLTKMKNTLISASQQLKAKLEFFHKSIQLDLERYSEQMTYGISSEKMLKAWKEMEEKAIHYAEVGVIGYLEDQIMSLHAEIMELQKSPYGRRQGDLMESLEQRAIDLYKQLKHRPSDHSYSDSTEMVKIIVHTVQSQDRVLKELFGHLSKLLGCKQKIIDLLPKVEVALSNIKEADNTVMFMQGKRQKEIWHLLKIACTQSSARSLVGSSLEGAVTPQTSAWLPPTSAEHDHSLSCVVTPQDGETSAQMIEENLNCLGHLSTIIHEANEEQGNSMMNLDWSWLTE

[5] = Permeability across apical to basolateral side in human Caco-2 cells assessed as drug recovery at pH 6.5 to 7.4 by HPLC-MS/MS analysis; type: ADME, cell-based; conditions: Caco-2, pH 6.5, read-out: Drug recovery
Summary of the method: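 Commercial Caco-2 assay, apical-to-basolateral direction at pH 6.5/7.4. Permeability and percent recovery taken from HPLC-MS/MS peak area response. Propranolol, labetalol, colchicine and ranitidine run in parallel as references.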

[6] = target: Ephrin type-B receptor 4 (Homo sapiens) (UniProt P54760); experiment: Inhibition of recombinant human EphB4 (561 to end residues) assessed as residual activity at 1 uM using poly(Glu, Tyr) 4:1 as substrate at 40 mins in presence of [gamma-33ATP] by scintillation counting based radiometry assay relative to control; summary of the method: as §1
Chain of Ephrin type-B receptor 4 (Homo sapiens) (P54760 whole entry): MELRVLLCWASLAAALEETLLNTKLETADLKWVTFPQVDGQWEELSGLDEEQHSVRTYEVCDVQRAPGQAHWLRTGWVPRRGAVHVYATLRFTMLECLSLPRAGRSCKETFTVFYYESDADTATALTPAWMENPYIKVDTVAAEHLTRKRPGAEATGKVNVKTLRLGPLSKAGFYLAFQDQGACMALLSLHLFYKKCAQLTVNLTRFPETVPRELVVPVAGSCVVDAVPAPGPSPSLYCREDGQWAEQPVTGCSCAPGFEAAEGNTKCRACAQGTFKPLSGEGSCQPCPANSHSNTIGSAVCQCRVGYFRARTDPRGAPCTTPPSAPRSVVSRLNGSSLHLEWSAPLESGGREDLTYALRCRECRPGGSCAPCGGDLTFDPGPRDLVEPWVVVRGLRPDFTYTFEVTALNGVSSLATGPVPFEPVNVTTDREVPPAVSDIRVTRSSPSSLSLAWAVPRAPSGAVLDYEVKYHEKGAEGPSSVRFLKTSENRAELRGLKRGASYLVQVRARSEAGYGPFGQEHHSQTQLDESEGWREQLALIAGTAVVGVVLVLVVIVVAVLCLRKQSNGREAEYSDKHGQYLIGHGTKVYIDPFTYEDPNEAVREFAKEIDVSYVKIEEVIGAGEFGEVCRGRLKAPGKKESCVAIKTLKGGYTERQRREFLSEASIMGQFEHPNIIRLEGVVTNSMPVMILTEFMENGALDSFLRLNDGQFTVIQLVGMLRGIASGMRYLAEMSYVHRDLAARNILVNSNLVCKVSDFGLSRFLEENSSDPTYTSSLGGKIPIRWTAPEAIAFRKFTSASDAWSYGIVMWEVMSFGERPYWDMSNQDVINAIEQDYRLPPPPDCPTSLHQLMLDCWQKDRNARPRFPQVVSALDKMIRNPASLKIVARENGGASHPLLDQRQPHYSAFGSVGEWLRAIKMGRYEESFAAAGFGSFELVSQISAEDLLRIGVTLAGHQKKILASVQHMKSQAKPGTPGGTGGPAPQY

For `O=S(=O)(N[C@@H](CO)Cc1c[nH]c2ccccc12)c1ccc(-c2ccnc3[nH]ccc23)cc1`, the Activity [1] was > 75%, the Activity [2] was > 75% and the Activity [3] was > 75%. For the same molecule, the Activity [4] was < 75%, the recovery [5] was 45% and the Activity [6] was > 75%.
